Published values gathered from unrelated publications.
Compare with care: the assays were run in different laboratories.
SLC6A3: Sodium-dependent dopamine transporter (SLC6A3, Homo sapiens, UniProt Q01959)
CA12: Carbonic anhydrase 12 (CA12, Homo sapiens, UniProt O43570)
DRD3: D(3) dopamine receptor (DRD3, Homo sapiens, UniProt P35462)

SMILES | target | effect on | action | technique | measurement | result
N#C[C@@]12C[C@@H]1[C@@H](n1cnc3c(Nc4ccccc4)nc(C#Cc4ccc(Cl)s4)nc31)[C@H](O)[C@@H]2O | SLC6A3 | ligand displacement | – | radioligand | Ki | 1.5 µM
O=C(OCc1cn(-c2ccc(Cl)cc2)nn1)c1ccc(=O)oc1 | CA12 | enzyme activity | inhibitor | stopped-flow | Ki | 61.3 µM
CCOC(=O)[C@@]12C[C@@H]1[C@@H](n1cnc3c(NCCCCCc4ccccc4)nc(I)nc31)[C@H](O)[C@@H]2O | SLC6A3 | ligand displacement | – | radioligand | Ki | 1.6 µM
O=C(Oc1ccc(Cl)cc1)c1ccc(=O)oc1 | CA12 | enzyme activity | inhibitor | stopped-flow | Ki | 76.3 µM
Cc1[nH]c(C)c(S(=O)(=O)Nc2ccc(C3CC3)c(Cl)c2)c1C(=O)N1CCC(F)(F)C1 | DRD3 | β-arrestin recruitment | antagonist | – | IC50 | 13 µM
Cc1ccc(-n2cc(COC(=O)c3ccc(=O)oc3)nn2)cc1 | CA12 | enzyme activity | inhibitor | stopped-flow | Ki | 62.6 µM
COc1cc(C(F)(F)F)c(Cl)cc1NS(=O)(=O)c1c(C)[nH]c(C)c1C(=O)N1CCC(F)(F)C1 | DRD3 | β-arrestin recruitment | antagonist | – | IC50 | 7.2 µM
O=C(NCc1cn(-c2ccccc2)nn1)c1ccc(=O)oc1 | CA12 | enzyme activity | inhibitor | stopped-flow | Ki | 62 µM
Cc1[nH]c(C)c(S(=O)(=O)Nc2ccc(C(F)(F)F)c(Cl)c2)c1C(=O)N1CC[C@@H](F)C1 | DRD3 | G protein activation | antagonist | BRET | IC50 | 1 µM
Cc1c(Cl)c(=O)oc2cc(OCCCCSC#N)ccc12 | CA12 | enzyme activity | inhibitor | stopped-flow | Ki | 0.0591 µM
O=C(OC1CCCCC1)c1ccc(=O)oc1 | CA12 | enzyme activity | inhibitor | stopped-flow | Ki | 3.12 µM
CCOC(=O)[C@@]12C[C@@H]1[C@@H](n1cnc3c(NCc4cccc(Cl)c4)nc(C#Cc4ccc(Cl)s4)nc31)[C@H](O)[C@@H]2O | SLC6A3 | ligand displacement | – | radioligand | Ki | 0.94 µM
CC(C)(Sc1ccc(CCN(CCCCC2CCCCC2)C(=O)NC2CCCCC2)cc1)C(=O)O | Triggering receptor expressed on myeloid cells 2 (Homo sapiens, UniProt Q9NZC2) | binding | – | SPR | Kd | 86.2 µM
CCOC(=O)[C@@]12C[C@@H]1[C@@H](n1cnc3c(Nc4ccccc4)nc(C#Cc4ccc(Cl)s4)nc31)[C@H](O)[C@@H]2O | SLC6A3 | ligand displacement | – | radioligand | Ki | 1.4 µM
Cc1[nH]c(C)c(S(=O)(=O)Nc2ccc(C(F)(F)F)c(Cl)c2)c1C(=O)N(C)CC(F)(F)F | DRD3 | G protein activation | antagonist | BRET | IC50 | 4.6 µM
OC[C@@]12C[C@@H]1[C@@H](n1cnc3c(NCCCCCCc4ccccc4)nc(I)nc31)[C@H](O)[C@@H]2O | SLC6A3 | ligand displacement | – | radioligand | Ki | 0.89 µM
Cc1[nH]c(C)c(S(=O)(=O)Nc2cc(Cl)cc(Cl)c2Cl)c1C(=O)N1CCC(F)(F)C1 | DRD3 | G protein activation | antagonist | BRET | IC50 | 14.8 µM
OC[C@@]12C[C@@H]1[C@@H](n1cnc3c(N[C@@H](C4CCC4)C4CC4)nc(C#Cc4ccc(Cl)s4)nc31)[C@H](O)[C@@H]2O | SLC6A3 | ligand displacement | – | radioligand | Ki | 0.89 µM
CCN(C)C(=O)c1c(C)[nH]c(C)c1S(=O)(=O)Nc1ccc(C(F)(F)F)c(Cl)c1 | DRD3 | G protein activation | antagonist | BRET | IC50 | 13 µM
CNC(=O)[C@@]12C[C@@H]1[C@@H](n1cnc3c(NCc4cccc(Cl)c4)nc(C#Cc4ccc(Cl)s4)nc31)[C@H](O)[C@@H]2O | SLC6A3 | ligand displacement | – | radioligand | Ki | 1.6 µM
Cc1[nH]c(C)c(S(=O)(=O)Nc2ccc(S(C)(=O)=O)c(Cl)c2)c1C(=O)N1CCC(F)(F)C1 | DRD3 | G protein activation | antagonist | BRET | IC50 | 23 µM
O=C(Oc1ccccc1)c1ccc(=O)oc1 | CA12 | enzyme activity | inhibitor | stopped-flow | Ki | 65.7 µM
OCc1ccccc1O[C@@H]1O[C@H](CO)[C@@H](O)[C@H](O)[C@H]1O | Taste receptor type 2 member 16 (TAS2R16, Homo sapiens, UniProt Q9NYV7, N96T) | inositol phosphate | agonist | TR-FRET | EC50 | 5520 µM
C#CCNC(=O)c1ccc(=O)oc1 | CA12 | enzyme activity | inhibitor | stopped-flow | Ki | 68.1 µM
Cc1[nH]cc(S(=O)(=O)Nc2ccc(C(F)(F)F)c(Cl)c2)c1C(=O)N(C)C | DRD3 | G protein activation | antagonist | BRET | IC50 | 6.3 µM
CCOC(=O)[C@@]12C[C@@H]1[C@@H](n1cnc3c(NCCO)nc(C#Cc4ccc(Cl)s4)nc31)[C@H](O)[C@@H]2O | SLC6A3 | ligand displacement | – | radioligand | EC50 | 0.97 µM
O=C(OCc1cn(-c2ccccc2)nn1)c1ccc(=O)oc1 | CA12 | enzyme activity | inhibitor | stopped-flow | Ki | 55.8 µM
